GalR3 antag = human GalR3 antagonism; inhibition, % at 3 µM; O60755; HEK293 GalR3-CNG cAMP membrane potential fluorescence; galR3 body fused to GalR1 C-terminus; 0.44% of 360,000 active;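 active = inhibition above the screen-wide average plus 3 SD, cut at about 13% in these data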;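 note: forskolin and galanin both at EC90 stimulate the cells; cAMP rise reported by CNG channel membrane potential dye signal; 0% = forskolin plus galanin with DMSO and 100% = forskolin alone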
Target sequence (O60755 1-299 limits assumed): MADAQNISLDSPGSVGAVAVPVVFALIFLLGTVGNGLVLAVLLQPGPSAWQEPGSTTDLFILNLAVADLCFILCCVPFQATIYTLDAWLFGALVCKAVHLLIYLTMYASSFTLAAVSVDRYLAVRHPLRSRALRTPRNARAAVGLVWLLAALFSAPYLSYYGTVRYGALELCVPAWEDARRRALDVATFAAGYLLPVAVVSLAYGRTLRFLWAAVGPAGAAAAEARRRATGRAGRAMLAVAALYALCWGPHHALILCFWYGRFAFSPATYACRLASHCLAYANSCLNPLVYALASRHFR
NR2E3 ag-1 = activates human NR2E3 receptor; Q9Y5X4; CHO-S Gal4-NCOR/VP16-NR2E3 two-hybrid, luciferase; inhibition of corepressor binding, % at 3.98 µM; 0.35% of 360,000 active;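 active = inhibition above the mean of all tested compounds plus 3 SD, cut at about 70% in these data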;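 note: 0% = DMSO with NR2E3 transfected cells and 100% = cells lacking NR2E3 construct; higher means lower luciferase signal from less NR2E3 corepressor binding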
Target sequence (Q9Y5X4 whole entry, looked up, the tested form may be a part): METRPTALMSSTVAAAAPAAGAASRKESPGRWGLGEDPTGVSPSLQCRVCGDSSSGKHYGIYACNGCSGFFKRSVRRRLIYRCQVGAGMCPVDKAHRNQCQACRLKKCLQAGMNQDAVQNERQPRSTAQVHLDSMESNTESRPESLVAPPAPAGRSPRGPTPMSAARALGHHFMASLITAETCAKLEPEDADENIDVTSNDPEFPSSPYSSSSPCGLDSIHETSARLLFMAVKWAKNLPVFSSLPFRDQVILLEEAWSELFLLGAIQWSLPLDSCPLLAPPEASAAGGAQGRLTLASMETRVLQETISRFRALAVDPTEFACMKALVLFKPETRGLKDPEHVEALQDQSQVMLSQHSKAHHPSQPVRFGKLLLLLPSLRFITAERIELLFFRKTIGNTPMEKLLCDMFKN
JMJD2C inh = human JMJD2C demethylase inhibition; GST-JMJD2C(1-420) H3K9me3 demethylation, DELFIA europium; inhibition, % at 2.35 µM; 0.069% of 330,000 active;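 active = more than half of a compound's replicate wells show inhibition beyond 50%, single wells judged on their own value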;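 note: signal counts dimethyl H3K9 product captured on neutravidin plate; 0% = median of DMSO wells and 100% = 0.3 times that DMSO median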
697 NFkB inh = inhibitors of the PMA/ionomycin-induced NF-kB reporter in 697 B cells; 697 B-cell NF-kB luciferase reporter, 16 h; inhibition, % at 4 µM; 0.33% of 330,000 active; in the data active = inhibition above about 35%
Jurkat NFkB inh = lowers PMA/ionomycin-induced NF-kB signal in Jurkat cells; PMA/ionomycin-induced NF-kB luciferase reporter, luminescence; inhibition, % at 4 µM; 0.53% of 330,000 active; AID 435003; in the data active = inhibition above about 50%
NR2E3 ag-2 = NR2E3 (human) agonism. GST-NR2E3/biotin-RetCOR TR-FRET, 1536-well. inhibition of corepressor binding, % at 4.78 µM. 0.12% of 320,000 active. AID 2300;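 active = percent inhibition above the cutoff of mean plus 3 SD of all tested compounds, set per screening campaign, cut at about 20% in these data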;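 note: 0% = DMSO wells and 100% = biotin wells as full block of FRET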
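System: GST-tagged NR2E3 plus biotinylated RetCOR corepressor; Buffer or medium: pH 7.5 Tris-based buffer; Probe or stimulus: RetCOR corepressor, biotinylated, 7 nM; Doses: compound at 4.8 µM, single dose; Schedule: 5 h incubation at 4 °C; Technique: time-resolved FRET; Evaluation: percent inhibition of TR-FRET ratio; Replication: one well per compound, singlicate testing.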
NR2E3 ag confirm = NR2E3 agonism confirmed in two-hybrid assay; shares compounds with NR2E3 ag-1; CHO-S mammalian two-hybrid NR2E3-NCOR, luciferase luminescence; inhibition, % at 3.98 µM; 51% of 2,300 active;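 active = average inhibition above a cutoff equal to the mean inhibition of all tested compounds plus one SD, cut at about 70% in these data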;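 note: 0% = DMSO in NR2E3 cells and 100% = DMSO in cells lacking NR2E3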
GAL4-VP16 luc = counter-screen for NR2E3 agonists: GAL4-VP16 reporter inhibitors; shares compounds with NR2E3 ag-1; CHO-S GAL4-VP16 luciferase reporter, luminescence; inhibition, % at 3.98 µM; 29% of 2,300 active; AID 624379;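 active = mean inhibition above a cutoff equal to the average over all tested compounds plus one standard deviation, cut at about 70% in these data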;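 note: luciferase from a UAS reporter driven by GAL4-VP16 transactivation; 0% = DMSO with VP16-transfected cells and 100% = DMSO with cells lacking VP16; higher means less reporter light so more repression of VP16 activity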
GalR3 antag conf = confirmation of human galanin receptor 3 antagonists | HEK293 GalR3 CNG cAMP biosensor, membrane potential fluorescence; galR3 fused to GalR1 carboxy tail; challenged with forskolin and galanin at EC90 | inhibition, % at 3 µM | 59% of 1,600 active | shares compounds with GalR3 antag;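 active = inhibition above the primary screen's cutoff, the mean inhibition of all screened compounds plus 3 SD, cut at about 13% in these data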;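 note: 0% = forskolin plus galanin and 100% = forskolin alone with DMSO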
CNG parental = counter-screen for GalR3 antagonists: nonspecific agonists in parental HEK-CNG cells; shares compounds with GalR3 antag; HEK293-CNG parental cells, cAMP membrane potential fluorescence; normalised: DMSO wells 0%, forskolin wells 100%; activation, % at 3 µM; 10% of 1,600 active; AID 652268; in the data active = activation above about 1.3%
Starred values were filed as active, the others as inactive; · = not tested or not shown. Most compounds without a hit are left out; they make up all but 1.5% or so of the library.

SMILES	GalR3 antag	NR2E3 ag-1	JMJD2C inh	697 NFkB inh	Jurkat NFkB inh	NR2E3 ag-2	NR2E3 ag confirm	GAL4-VP16 luc	GalR3 antag conf	CNG parental
COc1ccc(OC)c(NC(=O)CSc2nnnn2-c2ccc3c(c2)OCO3)c1	-2	101*	-6	-2	9	0	100*	40	·	·
CCc1ccc(NCc2ccc(OC)c(Cn3ccnc3)c2)cc1	-9	52	-2	-8	-8	1	26	25	·	·
Cc1ccc(S(=O)(=O)N2CCOCC2)cc1C(=O)OCC(=O)Nc1ccc2[nH]c(=O)[nH]c2c1	-2	-7	17	9	-2	-5	·	·	·	·
O=C(NC(c1cccnc1)C(F)(F)F)c1cc(COc2ccc3c(c2)CCCC3)on1 (configuration not stated)	15*	96*	-6	-100	-15	0	97*	79*	12	0
COc1cccc(C(C)(O)c2nc(-c3ccc(N(C)C)cc3)cs2)c1 (configuration not stated)	96*	73*	·	·	·	·	83*	60	101*	-1
CC(=O)c1cccc(OCc2cc(C(=O)N(C)Cc3nccs3)no2)c1	-7	-76	·	·	·	·	·	·	·	·
C=CCC1(CC=C)CCCN1C(=O)c1cc(COc2ccc(C)nc2)on1	99*	99*	-3	3	43	0	97*	80*	103*	0
COc1ccc(-c2ccc(C(=O)NCc3ccncc3)c3occc23)c(C)c1	90*	82*	·	·	·	·	95*	82*	103*	0
CC1(C(=O)NS(=O)(=O)c2ccccc2C(F)(F)F)CCN1C(=O)CCC1CCCC1 (configuration not stated)	-8	-9	·	·	·	·	·	·	·	·
CC[C@@H]1CCC[C@@H](O)[C@@H](C)C(=O)O[C@H](C)[C@@H](C)C/C=C(C)/C(OC)=C\C(=O)N(C)C([C@@H](C)CC)C(=O)N(C)[C@@H](C(C)C)C(=O)N(C)[C@@H](COC)C(=O)N2CCC[C@H]2C(=O)N(C)[C@@H](C(C)C)C(=O)N2CCC[C@H]2C(=O)O1 (some centres not stated)	101*	97*	·	·	·	·	98*	91*	115*	-1
C=CCN(c1ccccc1)S(=O)(=O)c1cccc(C(=O)N2CC(C)CC(C)C2)c1 (configuration not stated)	-4	-6	-3	-56	22	4	·	·	·	·
O=C(NCc1ccncc1)c1ccc(-c2ccc(F)c(F)c2)c2ccoc12	29*	84*	·	·	·	·	96*	82*	9	0
C=CCSc1nsc(NC(=O)Nc2ccc(F)cc2)n1	69*	93*	-5	-39	-1	4	100*	88*	40*	0
CCn1cc(CN(C)S(=O)(=O)c2ccc3ccccc3c2)c(C)n1	71*	66	-7	-5	36	2	88*	71*	103*	0
CCN1/C(=C/c2ccc3cc(C)ccc3[n+]2CC)Sc2cc(C)ccc21	50*	90*	·	·	·	·	100*	85*	62*	6.2*
COc1ccc(CCN(C)C(=O)Cc2ccc(-c3ccccc3)cc2)cc1OC	35*	85*	10	-40	17	2	85*	60	63*	0
Cc1ccsc1CNc1ncnc2ccc(-c3c(C)noc3C)cc12	-2	31	-7	24	-7	·	·	·	·	·
O=C1CC(O)C(Cc2ccccc2)N1 (configuration not stated)	-4	·	·	·	·	·	·	·	·	·
COc1cccc(/C=N/NC(=O)C(=O)N/N=C/c2cccc(OC)c2OC)c1OC	2	1	4	-8	-12	-1	·	·	·	·
COc1ccc(-c2ocnc2C(=O)NCc2nn(-c3ccccc3)nc2C)cc1	19*	56	4	-4	34	2	87*	72*	84*	1
COC(=O)C1CCCCN1C(=O)c1cc(COc2cccc3cnccc23)on1 (configuration not stated)	106*	102*	6	-24	41	3	95*	88*	107*	0
O=C(c1cc2sccc2n1Cc1ccc(F)cc1)N1CCN(c2nc3ccccc3s2)CC1	17*	74*	2	-44	34	2	92*	64	73*	1
CCOc1ccc(-c2cccc(NS(=O)(=O)c3cc([N+](=O)[O-])ccc3Cl)c2)nn1	-5	53	8	-23	-3	-3	18	-4	·	·
Cc1cc(C)n(-c2nc3ccccc3nc2N2CCC(C)CC2)n1	-8	0	9	-26	-8	5	·	·	·	·
Cc1ccc(S(=O)(=O)NN2C(=O)c3ccccc3NC2c2ccccn2)cc1 (configuration not stated)	14*	29	-1	1	7	-2	·	·	-1	0
SMILES	GalR3 antag	NR2E3 ag-1	JMJD2C inh	697 NFkB inh	Jurkat NFkB inh	NR2E3 ag-2	NR2E3 ag confirm	GAL4-VP16 luc	GalR3 antag conf	CNG parental
Cc1ccc(-c2cc(C(=O)Nc3nn[nH]n3)c3ccccc3n2)cc1	-7	-21	1	5	11	1	·	·	·	·
COc1cc(CCC(=O)OCC(=O)Nc2ccc(C(N)=O)cc2)cc(OC)c1OC	·	-12	-16	9	2	-3	·	·	9	0
Cc1ccc(C2=NS(=O)(=O)N(C)C(C(=O)Nc3ccc4c(c3)OCO4)=C2)cc1	0	49	0	0	-9	4	33	42	·	·
CC(C)P(=O)(Cc1cccc(C#N)c1)C(C)C	-3	-2	9	-35	-38	-2	·	·	·	·
Cc1ccc(S(=O)(=O)Nc2ccccc2NS(=O)(=O)c2ccc(C)cc2)cc1	-8	48	·	·	·	·	46	20	·	·
CCCS(=O)(=O)c1cnc(C2COc3ccccc3O2)nc1N (configuration not stated)	-12	56	26	-14	48	1	43	12	·	·
Cc1ccc(CCNc2ncnc(Cl)c2N)cc1	104*	78*	·	·	·	·	92*	74*	104*	0
COc1ccc(Cl)cc1NC(=O)CN(C)C(=O)c1cc2c(s1)CCCC2	-2	21	·	-24	5	·	·	·	·	·
CC(C)(C)c1ccc(C(=O)Nc2cccc(-n3cnnn3)c2)cc1	2	-12	13	-26	-89	2	·	·	·	·

Screening results deposited in PubChem BioAssay by several laboratories.
